Shown are actives, neighbours in structure and some others; about 2.5% of the full set was active somewhere.
NR1D1 modulator = modulates human Rev-erb alpha binding to DNA | Rev-erbα–FITC-DNA binding, fluorescence polarization, 90 min | activity, % at 10 µM | actives 0.79% (n = 370,000);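 active = activity above about 14%, limit read from the data; passing the limit was not always enough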
Target sequence (P20393 whole entry, looked up): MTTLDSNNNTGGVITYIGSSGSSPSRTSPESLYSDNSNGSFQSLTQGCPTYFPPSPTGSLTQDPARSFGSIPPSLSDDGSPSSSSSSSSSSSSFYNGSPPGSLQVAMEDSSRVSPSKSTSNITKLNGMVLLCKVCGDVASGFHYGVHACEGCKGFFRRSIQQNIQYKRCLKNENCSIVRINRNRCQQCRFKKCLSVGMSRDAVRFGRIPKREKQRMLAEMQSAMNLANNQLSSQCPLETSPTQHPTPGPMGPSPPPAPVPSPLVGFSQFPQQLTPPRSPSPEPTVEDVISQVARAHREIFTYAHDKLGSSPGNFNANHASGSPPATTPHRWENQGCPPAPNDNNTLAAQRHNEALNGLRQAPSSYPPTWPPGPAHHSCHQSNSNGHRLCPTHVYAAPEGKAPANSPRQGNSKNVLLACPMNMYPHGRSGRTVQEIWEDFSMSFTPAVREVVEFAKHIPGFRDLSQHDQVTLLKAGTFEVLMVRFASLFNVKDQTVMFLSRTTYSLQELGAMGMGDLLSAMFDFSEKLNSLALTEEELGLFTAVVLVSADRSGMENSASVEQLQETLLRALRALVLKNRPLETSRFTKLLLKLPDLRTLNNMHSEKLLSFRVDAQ
NTR1 agonist = agonists of human neurotensin receptor NTR1; NTR1-U2OS beta-arrestin-GFP spot imaging, agonist mode; activation, % at 20 µM; actives 0.17% (n = 330,000); P30989; AID 493036;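 active = activation at or above 40% of the spot to cytoplasm intensity ratio, with at least 20 cells analyzed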
MC4R antag cAMP = blocks human MC4R cAMP signaling. P32245. actives 0.48% (n = 360,000). inhibition, % at 6.5 µM. MC4R-expressing cells, MTII-stimulated cAMP, LANCE TR-FRET. AID 540295;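 active = inhibition above its plate's cutoff, the mean of tested wells on that plate plus 3 SD, cut at about 29% in these data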
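Assay system: human MC4R-expressing U2OS cells; reagent: Melanotan II stimulation of cells; dosing: 6.5 µM single dose; timing: compound 30 min, challenge 1 h, detection 1 h; signal: TR-FRET cAMP assay; replicates: one well per compound, no replicates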
MC4R ag barr = agonists of human melanocortin 4 receptor (MC4R) beta-arrestin; P32245; U2OS MC4R beta-arrestin complementation, luminescence; percent of melanotan II response, DMSO zero; activation, % at 8.9 µM; actives 0.98% (n = 360,000);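 active = activation above a per-plate cutoff, the mean activation of sample wells on that plate plus 3 SD, cut at about 8% in these data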
PG9 binder = PG9 antibody binding by small molecule | inhibition, % at 6.7 µM | TR-FRET gp120-PG9 antibody binding | AID 624416 | actives 0.43% (n = 360,000); in the data active = inhibition above about 8.5%
MC4R barr ag = human MC4R beta-arrestin agonism confirmation. shares compounds with MC4R ag barr. U2OS MC4R beta-arrestin recruitment, luminescence; scaled DMSO 0%, Melanotan II 100%. activation, % at 8.9 µM. actives 31% (n = 2,400). AID 602192;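 active = mean activation across replicates above the hit cutoff set in the earlier primary screen, cut at about 8% in these data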
MOR DOR agonist = OPRM1-OPRD1 heterodimer agonism counter-screen. shares compounds with MC4R ag barr. U2OS PathHunter beta-arrestin, beta-gal luminescence; percent of deltorphin B response, DMSO zero. activation, % at 9.2 µM. actives 5.8% (n = 2,400);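 active = mean activation across replicates exceeds the hit threshold derived in the earlier primary screen, cut at about 18% in these data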
PG9 binder conf = PG9 antibody binding, confirmed. actives 90% (n = 1,500). inhibition, % at 6.7 µM. TR-FRET PG9 antibody binding, biochemical. shares compounds with PG9 binder; in the data active = inhibition above about 9%
PGV04 Ab binding = PGV04 control antibody binding, counter-screen; shares compounds with PG9 binder; TR-FRET PGV04 antibody-gp120 binding, biochemical; inhibition, % at 6.7 µM; actives 95% (n = 1,500); AID 651604; in the data active = inhibition above about 9.5%
PG9 bind DR = small molecules binding HIV-1 gp120 antibody PG9; shares compounds with PG9 binder; TR-FRET PG9 antibody-gp120 binding inhibition; IC50, µM; 95 tested, under 10 active; AID 651848; in the data active = IC50 below about 10 µM
PGV04 binding DR = counter-screen for PG9 binders: binding to control antibody PGV04; actives 20% (n = 95); shares compounds with PG9 binder; TR-FRET binding to control antibody PGV04; IC50, µM
PG126 DR counter = PG126 binding, dose response counter-screen. shares compounds with PG9 binder. AID 651939. TR-FRET binding to antibody PG126, counterscreen. actives 20% (n = 95). IC50, µM
Rev-erbA confirm = confirmation of modulators of human Rev-erb alpha DNA binding. actives 61% (n = 3,000). activation, % at 25 µM. Rev-erb alpha FITC-DNA binding, fluorescence polarization, 90 min. shares compounds with NR1D1 modulator. AID 1259319;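 active = activation at or above a set limit, or at least 3 SD above the negative control mean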
RORg counter = counter-screen for Rev-erb alpha modulators: RORgamma DNA binding | actives 8% (n = 910) | purified RORgamma protein-FITC-DNA binding, fluorescence polarization | shares compounds with NR1D1 modulator | IC50, µM;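 active = Compounds whose fitted half-maximal concentration for disrupting protein-DNA binding is below 10 micromolar; the record names Rev-erb in its text, so the target is in doubt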
A number is an active result; . = inactive; / = no result shown. Cut-off read from the data, not from the text of the source, unless noted: active = IC50 below about 9 µM; inactive = the rest.

SMILES	NR1D1 modulator	NTR1 agonist	MC4R antag cAMP	MC4R ag barr	PG9 binder	MC4R barr ag	MOR DOR agonist	Rev-erbA confirm	RORg counter	others
COC[C@H]1CCCN1c1cccc2c1S(=O)(=O)N(C1CC1)CC[C@@H](C)O2	.	/	/	/	/	/	/	/	/
COc1cccc(C2CC=C(C(=O)O)CN2S(=O)(=O)c2ccc(C)cc2)c1 (stereo not drawn)	.	/	/	/	/	/	/	/	/
COc1cc(C(=O)Nc2nnc(-c3sccc3C)s2)cc(OC)c1OC	93	.	.	12	.	23	.	117	.
COc1ccc(C(=O)COC(=O)c2cc(=O)[nH]c3ccccc23)c(OC)c1	77	.	.	12	46	.	.	37	.	PG9 binder conf=50;PGV04 Ab binding=78
Cc1cc(NC(=O)COC(=O)c2ccc(C)c(C)c2)no1	.	.	.	.	.	/	/	/	/
CCc1ccc(-c2nc(NC(=O)c3ccc(OCC(=O)Nc4ccc(F)cc4)c(OC)c3)sc2C)cc1	113	.	.	11	.	10	.	66	.
Fc1cccc(/C=N/NC(=S)Nc2ccccc2Cl)c1	.	.	.	.	.	/	/	/	/
COc1ccccc1-c1cn[nH]c1-c1ccc(OCC(=O)NN)cc1O	.	.	.	.	.	/	/	/	/
O=C(Nc1cc(-c2nc3ccccc3s2)ccc1Cl)c1ccc2c(c1)OCO2	28	.	.	24	.	21	.	.	/
CC(=O)c1sc(NC(=O)CCCOc2ccc(Cl)cc2)nc1C	15	.	.	11	.	.	.	.	/
O=C(NCc1ccc(F)cc1)C(c1ccc(F)cc1)N(C(=O)c1csnn1)C1CC1 (stereo not drawn)	.	.	.	.	.	/	/	/	/
CCC(Sc1nc2ccsc2c(=O)n1Cc1ccc(C(=O)O)cc1)C(=O)Nc1ccc(C)c(Cl)c1 (stereo not drawn)	.	.	.	.	.	/	/	/	/
C/C(C=NNC(=O)CSc1nnc(-c2ccccc2)n1-c1ccc(C)cc1)=C\c1ccco1	.	/	/	/	/	/	/	/	/
COc1nc2c(C)cccc2cc1-c1noc(-c2ccco2)n1	20	.	.	14	.	.	.	.	/
O=C(Nc1ccccc1Cl)c1ccc2c(=O)n3c(nc2c1)CCC3	.	.	.	.	.	/	/	/	/
CCN(CC)c1ccc2cc(C(=O)NCc3ccc(F)cc3)c(=N)oc2c1	40	.	.	13	.	.	.	32	.
O=C(Nc1nnc(SCc2ccccc2)s1)c1cc2c(s1)CCCC2	52	.	.	20	9.7	8.3	.	34	.	PG9 binder conf=21;PGV04 Ab binding=17;PG9 bind DR=.;PGV04 binding DR=.;PG126 DR counter=.
N#Cc1ccc(-c2cccnc2)nc1SCC(=O)c1ccccc1	23	.	.	11	.	.	.	30	/
CCOc1ccc2ncc(C(=O)c3ccc(OC)cc3)c(N3CCN(CC)CC3)c2c1	/	.	.	.	/	/	/	/	/
COc1cccc(Nc2nc(-c3ccccc3O)nc3ccccc23)c1	155	.	.	17	.	.	.	96	.

Screens deposited in PubChem BioAssay by several laboratories.
